Measurements taken from ChEMBL document CHEMBL5724801, “EUbOPEN Chemogenomics Library - Multiplex” (2024).
“And” between values parts separate entries of the source, which are not always exact repeats. Identical values can stand only once.

Test system: U2OS
Assay: Multiplex assay against U2OS
Type: toxicity, cell-based
Conditions: human
Method in brief: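 Live cells were stained at seeding with Hoechst33342, BioTracker Green Microtubule Cytoskeleton Dye, MitoTracker Red and Annexin V Alexa Fluor 680. Following compound addition, they were imaged on a CQ1 microscope at 37°C and 5% CO2 and gated by CellPathfinder machine learning into Hoechst high-intensity objects or normal cells, with normal cells split into healthy, pyknosed or fragmented nuclei and pyknosed cells into mitotic or apoptotic. Tubulin, mitochondrial-mass and membrane-permeability phenotypes are per cents of healthy-nucleus cells.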

[1] = 12 h, 1 µM, compound concentration 1 uM
[2] = 12 h, 10 µM, compound concentration 10 uM
[3] = 24 h, 1 µM, compound concentration 1 uM
[4] = 24 h, 10 µM, compound concentration 10 uM
[5] = 48 h, 1 µM, compound concentration 1 uM
[6] = 48 h, 10 µM, compound concentration 10 uM

NC1=NC(=O)/C(=C2\CCNC(=O)c3[nH]c4ccccc4c32)N1
Population Apoptotic (%) [1]: 44.68% and 29.17% | Population Fragmented Nuclei (%) [1]: 0.45% and 1.59% | Population Healthy Nuclei (%) [1]: 89.06% and 85.71% | Population Hoechst High Intensity Objects (%) [1]: 0% | Population Membrane Permeable-Phenotype (%) [1]: 1.75% and 0.62% | Population Mitochondria Different-Phenotype (%) [1]: 0% and 9.26% | Population Mitotic Cells (%) [1]: 55.32% and 70.83% | Population Normal (%) [1]: 100% | Population Pyknosed Nuclei (%) [1]: 10.49% and 12.7% | Population Tubulin-Different-Phenotype (%) [1]: 1.25% and 0% | Total Cell Count [1]: 448 and 189 | Population Apoptotic (%) [2]: 37.14% and 30.43% | Population Fragmented Nuclei (%) [2]: 3.07% and 2.13% | Population Healthy Nuclei (%) [2]: 84.98% and 85.64% | Population Hoechst High Intensity Objects (%) [2]: 0% | Population Membrane Permeable-Phenotype (%) [2]: 1.2% and 1.86% | Population Mitochondria Different-Phenotype (%) [2]: 0% and 5.59% | Population Mitotic Cells (%) [2]: 62.86% and 69.57% | Population Normal (%) [2]: 100% | Population Pyknosed Nuclei (%) [2]: 11.95% and 12.23% | Population Tubulin-Different-Phenotype (%) [2]: 2.01% and 0% | Total Cell Count [2]: 293 and 188 | Population Apoptotic (%) [3]: 52.94% and 37.04% | Population Fragmented Nuclei (%) [3]: 2.55% and 1.59% | Population Healthy Nuclei (%) [3]: 89.31% and 87.7% | Population Hoechst High Intensity Objects (%) [3]: 0% | Population Membrane Permeable-Phenotype (%) [3]: 0.54% and 0.9% | Population Mitochondria Different-Phenotype (%) [3]: 0.36% and 4.07% | Population Mitotic Cells (%) [3]: 47.06% and 62.96% | Population Normal (%) [3]: 100% | Population Pyknosed Nuclei (%) [3]: 8.13% and 10.71% | Population Tubulin-Different-Phenotype (%) [3]: 0.54% and 0% | Total Cell Count [3]: 627 and 252 | Population Apoptotic (%) [4]: 43.59% and 37.5% | Population Fragmented Nuclei (%) [4]: 2.31% and 2.43% | Population Healthy Nuclei (%) [4]: 87.69% and 84.62% | Population Hoechst High Intensity Objects (%) [4]: 0% | Population Membrane Permeable-Phenotype (%) [4]: 0.88% and 1.91% | Population Mitochondria Different-Phenotype (%) [4]: 0.29% and 5.26% | Population Mitotic Cells (%) [4]: 56.41% and 62.5% | Population Normal (%) [4]: 100% | Population Pyknosed Nuclei (%) [4]: 10% and 12.96% | Population Tubulin-Different-Phenotype (%) [4]: 0.58% and 0% | Total Cell Count [4]: 390 and 247 | Population Apoptotic (%) [5]: 41.94% and 47.37% | Population Fragmented Nuclei (%) [5]: 4.36% and 0.45% | Population Healthy Nuclei (%) [5]: 87.84% and 91.01% | Population Hoechst High Intensity Objects (%) [5]: 0% | Population Membrane Permeable-Phenotype (%) [5]: 0.76% and 1.73% | Population Mitochondria Different-Phenotype (%) [5]: 0.1% and 2.22% | Population Mitotic Cells (%) [5]: 58.06% and 52.63% | Population Normal (%) [5]: 100% | Population Pyknosed Nuclei (%) [5]: 7.8% and 8.54% | Population Tubulin-Different-Phenotype (%) [5]: 0.86% and 0.99% | Total Cell Count [5]: 1192 and 445 | Population Apoptotic (%) [6]: 40.28% and 50% | Population Fragmented Nuclei (%) [6]: 3.29% and 1.05% | Population Healthy Nuclei (%) [6]: 87.22% and 88.98% | Population Hoechst High Intensity Objects (%) [6]: 0% | Population Membrane Permeable-Phenotype (%) [6]: 0.6% and 0.29% | Population Mitochondria Different-Phenotype (%) [6]: 0% and 4.72% | Population Mitotic Cells (%) [6]: 59.72% and 50% | Population Normal (%) [6]: 100% | Population Pyknosed Nuclei (%) [6]: 9.49% and 9.97% | Population Tubulin-Different-Phenotype (%) [6]: 0.15% and 0.29% | Total Cell Count [6]: 759 and 381

CCCCC1=NC2(CCCC2)C(=O)N1Cc1ccc(-c2ccccc2-c2nnn[nH]2)cc1 [IRBESARTAN]
Population Apoptotic (%) [1]: 83% and 77% | Population Fragmented Nuclei (%) [1]: 25% and 9% | Population Healthy Nuclei (%) [1]: 66% and 82% | Population Hoechst High Intensity Objects (%) [1]: 2% and 0% | Population Membrane Permeable-Phenotype (%) [1]: 5% and 11% | Population Mitochondria Different-Phenotype (%) [1]: 1% | Population Mitotic Cells (%) [1]: 16% and 22% | Population Normal (%) [1]: 97% and 99% | Population Pyknosed Nuclei (%) [1]: 7% | Population Tubulin-Different-Phenotype (%) [1]: 1% and 8% | Total Cell Count [1]: 233 and 124 | Population Apoptotic (%) [2]: 91% and 100% | Population Fragmented Nuclei (%) [2]: 22% and 18% | Population Healthy Nuclei (%) [2]: 68% and 74% | Population Hoechst High Intensity Objects (%) [2]: 2% and 0% | Population Membrane Permeable-Phenotype (%) [2]: 4% and 8% | Population Mitochondria Different-Phenotype (%) [2]: 3% and 6% | Population Mitotic Cells (%) [2]: 8% and 0% | Population Normal (%) [2]: 97% and 100% | Population Pyknosed Nuclei (%) [2]: 9% and 8% | Population Tubulin-Different-Phenotype (%) [2]: 2% and 8% | Total Cell Count [2]: 254 and 100 | Population Apoptotic (%) [3]: 70% and 66% | Population Fragmented Nuclei (%) [3]: 23% and 12% | Population Healthy Nuclei (%) [3]: 69% and 76% | Population Hoechst High Intensity Objects (%) [3]: 3% and 2% | Population Membrane Permeable-Phenotype (%) [3]: 6% and 9% | Population Mitochondria Different-Phenotype (%) [3]: 3% and 2% | Population Mitotic Cells (%) [3]: 29% and 33% | Population Normal (%) [3]: 96% and 97% | Population Pyknosed Nuclei (%) [3]: 7% and 10% | Population Tubulin-Different-Phenotype (%) [3]: 3% and 4% | Total Cell Count [3]: 241 and 142 | Population Apoptotic (%) [4]: 96% and 91% | Population Fragmented Nuclei (%) [4]: 18% | Population Healthy Nuclei (%) [4]: 73% and 72% | Population Hoechst High Intensity Objects (%) [4]: 2% and 0% | Population Membrane Permeable-Phenotype (%) [4]: 6% and 7% | Population Mitochondria Different-Phenotype (%) [4]: 3% | Population Mitotic Cells (%) [4]: 4% and 8% | Population Normal (%) [4]: 97% and 99% | Population Pyknosed Nuclei (%) [4]: 8% | Population Tubulin-Different-Phenotype (%) [4]: 4% and 3% | Total Cell Count [4]: 301 and 135 | Population Apoptotic (%) [5]: 97% and 94% | Population Fragmented Nuclei (%) [5]: 18% and 14% | Population Healthy Nuclei (%) [5]: 71% and 76% | Population Hoechst High Intensity Objects (%) [5]: 2% and 4% | Population Membrane Permeable-Phenotype (%) [5]: 5% and 6% | Population Mitochondria Different-Phenotype (%) [5]: 2% and 1% | Population Mitotic Cells (%) [5]: 2% and 5% | Population Normal (%) [5]: 97% and 95% | Population Pyknosed Nuclei (%) [5]: 10% and 9% | Population Tubulin-Different-Phenotype (%) [5]: 2% | Total Cell Count [5]: 357 and 198 | Population Apoptotic (%) [6]: 89% and 94% | Population Fragmented Nuclei (%) [6]: 14% and 16% | Population Healthy Nuclei (%) [6]: 75% and 72% | Population Hoechst High Intensity Objects (%) [6]: 3% and 4% | Population Membrane Permeable-Phenotype (%) [6]: 7% and 9% | Population Mitochondria Different-Phenotype (%) [6]: 3% and 7% | Population Mitotic Cells (%) [6]: 10% and 5% | Population Normal (%) [6]: 96% and 95% | Population Pyknosed Nuclei (%) [6]: 9% and 10% | Population Tubulin-Different-Phenotype (%) [6]: 3% and 7% | Total Cell Count [6]: 419 and 175

O=C1NC(NC23CC4CC(CC(C4)C2)C3)=N/C1=C\c1ccc2ncsc2c1
Population Apoptotic (%) [1]: 51.02% and 44.83% | Population Fragmented Nuclei (%) [1]: 17.88% and 22.19% | Population Healthy Nuclei (%) [1]: 75% and 69.66% | Population Hoechst High Intensity Objects (%) [1]: 0.86% and 0% | Population Membrane Permeable-Phenotype (%) [1]: 0.97% and 3.63% | Population Mitochondria Different-Phenotype (%) [1]: 0% and 3.23% | Population Mitotic Cells (%) [1]: 48.98% and 55.17% | Population Normal (%) [1]: 99.14% and 100% | Population Pyknosed Nuclei (%) [1]: 7.12% and 8.15% | Population Tubulin-Different-Phenotype (%) [1]: 0.58% and 2.82% | Total Cell Count [1]: 694 and 356 | Population Apoptotic (%) [2]: 44.44% and 38.46% | Population Fragmented Nuclei (%) [2]: 64.07% and 81% | Population Healthy Nuclei (%) [2]: 21.59% and 11.58% | Population Membrane Permeable-Phenotype (%) [2]: 0.82% and 0% | Population Mitochondria Different-Phenotype (%) [2]: 0% and 1.41% | Population Mitotic Cells (%) [2]: 55.56% and 61.54% | Population Normal (%) [2]: 52.03% and 84.32% | Population Pyknosed Nuclei (%) [2]: 14.34% and 7.42% | Population Tubulin-Different-Phenotype (%) [2]: 0% and 1.41% | Total Cell Count [2]: 1086 and 1454 | Population Apoptotic (%) [3]: 50% and 44.68% | Population Fragmented Nuclei (%) [3]: 19.28% and 20.63% | Population Healthy Nuclei (%) [3]: 75.17% and 67.96% | Population Hoechst High Intensity Objects (%) [3]: 0.69% and 0% | Population Membrane Permeable-Phenotype (%) [3]: 1.48% and 2.86% | Population Mitochondria Different-Phenotype (%) [3]: 0.37% and 5.71% | Population Mitotic Cells (%) [3]: 50% and 55.32% | Population Normal (%) [3]: 99.31% and 100% | Population Pyknosed Nuclei (%) [3]: 5.55% and 11.41% | Population Tubulin-Different-Phenotype (%) [3]: 2.03% and 2.86% | Total Cell Count [3]: 726 and 412 | Population Apoptotic (%) [4]: 45.1% and 35.71% | Population Fragmented Nuclei (%) [4]: 58.49% and 84.85% | Population Healthy Nuclei (%) [4]: 17.9% and 8.37% | Population Membrane Permeable-Phenotype (%) [4]: 0% | Population Mitochondria Different-Phenotype (%) [4]: 0% | Population Mitotic Cells (%) [4]: 54.9% and 64.29% | Population Normal (%) [4]: 60.11% and 86.9% | Population Tubulin-Different-Phenotype (%) [4]: 0% | Total Cell Count [4]: 1078 and 1664 | Population Apoptotic (%) [5]: 50% and 51.75% | Population Fragmented Nuclei (%) [5]: 22.08% and 20.53% | Population Healthy Nuclei (%) [5]: 72.6% and 58% | Population Hoechst High Intensity Objects (%) [5]: 3.35% and 1.12% | Population Membrane Permeable-Phenotype (%) [5]: 1.27% and 2.27% | Population Mitochondria Different-Phenotype (%) [5]: 0.32% and 9.42% | Population Mitotic Cells (%) [5]: 50% and 48.25% | Population Normal (%) [5]: 96.65% and 98.88% | Population Tubulin-Different-Phenotype (%) [5]: 2.23% and 2.6% | Total Cell Count [5]: 895 and 537 | Population Apoptotic (%) [6]: 51.13% and 47.24% | Population Fragmented Nuclei (%) [6]: 58.82% and 85.02% | Population Healthy Nuclei (%) [6]: 12.73% and 6.82% | Population Hoechst High Intensity Objects (%) [6]: 31% and 15.76% | Population Membrane Permeable-Phenotype (%) [6]: 0% and 1.89% | Population Mitochondria Different-Phenotype (%) [6]: 0% and 0.94% | Population Mitotic Cells (%) [6]: 48.87% and 52.76% | Population Normal (%) [6]: 69% and 84.24% | Population Tubulin-Different-Phenotype (%) [6]: 0% | Total Cell Count [6]: 1355 and 1846
